Only some compounds are listed: those with a hit (about 3.5% of all), similar ones and a draw of the others.
ERAP1 inh: inhibitors of human ERAP1 aminopeptidase | recombinant ERAP1, Leu-AMC fluorescence, 60 min | inhibition, % at 10.7 µM | 340,000 tested, 0.15% active | AID 652197;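 active means mean replicate inhibition of at least 30%, or all replicates individually reaching that 30% level; inactive means mean below 30% and not every replicate reaching it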;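 further: 0% = neutral control wells and 100% = L-leucinethiol positive control wells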
Ecoli rRNA inh: selective bacterial rRNA inhibition in E. coli | E. coli WT GFP vs humanized-ribosome RFP mutants, fluorescence, 24 h; hits give low values; DMSO median 0, no signal -100 | GFP signal change (wild-type ribosome), % (concentration not given with the values) | 350,000 tested, 1.6% active | AID 720706;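 active means significant combined selectivity score with lowered wild-type GFP, culture density cut under 30%, mutant RFP and density less affected; inactive means any of these conditions unmet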
FGF22 binding: binders of recombinant human FGF22 by thermal shift | Q9HCT0 | SYPRO orange fluorescence; percent of sucrose octasulfate shift, DMSO zero | activity (Tm shift, normalised), % at 9.99 µM | 340,000 tested, 1.5% active | AID 651658;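 active means mean Tm shift, scaled 0 neutral to 100 positive control, at about 1.3% or above, every replicate too, limit read from the data; inconclusive means no clear call, values can overlap the other calls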
Cneo AK release: Cryptococcus neoformans lysis via adenylate kinase release. C. neoformans lysis, adenylate kinase release luminescence, 4 h; normalised: neutral wells 0, clomiphene wells 100. lysis activity, % at 15 µM. 360,000 tested, 0.2% active. AID 651654;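 active means mean lysis activity across replicates of at least 80%, whatever share of replicates individually reach that level; inactive means mean lysis activity below 80%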
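Material – Cryptococcus neoformans yeast cells · Quantity – 5 × 10^6 yeast cells/mL · Buffer or medium – YPD medium · Compound – single dose · Timing – 4 h static compound exposure, 37 °C, read 1 h post-reagent · Signal – adenylate kinase release luminescence · Read-out basis – lysis from increased AK signal · Benchmarks – Clomiphene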
PGC1a acetyl inh: lowers PGC1a acetylation signal in U2OS cells. 350,000 tested, 0.17% active. AlphaScreen anti-acetyl-lysine; with virally co-expressed GCN5 acetyltransferase. inhibition, % at 15.6 µM;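 active means every replicate shows inhibition of at least 40%; inconclusive means mean inhibition at least 40% but some replicate below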;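 further: 0% = neutral control wells and 100% = positive control wells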
HIV Env fusion: inhibitors of HIV Env-mediated cell fusion. HeLa-JRFL Env/CEM21 cell fusion, luciferase. inhibition, % at 12.3 µM. 360,000 tested, 1.1% active. AID 651610;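 active means mean replicate inhibition score of at least 50 and every replicate individually at or above 50; inconclusive means only one of the two criteria met; inactive means mean below 50 and not all replicates reaching 50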;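 further: 0% = plate neutral controls and 100% = maraviroc near 300 nM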
Starred values were filed as active, the others as inactive; ? = inconclusive; . = no result shown; [ ] = dose if it differs, or a comment.

SMILES | ERAP1 inh | Ecoli rRNA inh | FGF22 binding | Cneo AK release | PGC1a acetyl inh | HIV Env fusion
O=C(CN1C(=O)c2ccccc2S1(=O)=O)Nc1ccccc1 | 3 | 6 | 0 | 1 | -2 | .
CCCCc1cc(=O)oc2c(CN3CCCC3)c(O)c(Cl)cc12 | . | . | . | 0 | -1 | -17
COc1cc(NC(=O)C2CC2)c(OC)cc1NC(=O)c1ccco1 | -3 | 3 | 0 | 9 | 6 | 6
CC1CCC(NC(=O)c2cccc(S(=O)(=O)N3CCOCC3)c2)CC1 (stereo unspecified) | 0 | 2 | 43* | -1 | 3 | 1
Cc1nc2ccc(NC(=O)c3ccc(S(=O)(=O)N(C)C)cc3)cc2s1 | 1 | -18 | 41 | . | . | 4
CCOC(=O)c1cc(-c2ccccc2)sc1NC(=O)CN1C(=O)c2ccccc2C1=O | . | . | . | -2 | -3 | .
COc1ccc([C@@H]2[C@@H]3C(=O)N(C(C)(C)C)C(=O)[C@@H]3[C@]3(Cc4ccc(Cl)cc4)C(=O)N(c4cccc(F)c4)C(=O)N23)cc1 | 3 | 4 | 0 | 1 | -12 | 107*
C=Cc1ccc(COC(=O)c2cn(CC)c3nc(C)ccc3c2=O)cc1 | 3 | 1 | 0 | 1 | -1 | -1
CCCCN1C(=O)C(CC(=O)NCc2ccco2)CC(C(=O)N(CC)CC)=C1C (stereo unspecified) | -1 | 9 | 43* | 0 | 37 | -24
Cc1nn(C)c(C(=O)Nc2ccn(C34CC5CC(CC(C5)C3)C4)n2)c1[N+](=O)[O-] | -1 | -32* | 0 | . | . | 4
CCOC(=O)c1c(C)[nH]c(C(=O)COC(=O)C23CC4CC(CC(Cl)(C4)C2)C3)c1C | . | . | . | 2 | 5 | -13
CNC(=O)c1cc(NC(=O)CCn2nc(-c3ccc(C)cc3)c3ccccc3c2=O)ccc1OC | . | 5 | 0 | -1 | -6 | 62*
CCC(C)(C)n1nnnc1C(c1ccc2ncccc2c1)N1CCCCCC1 (stereo unspecified) | . | . | . | 3 | -4 | 29*
CCOc1ccccc1C(=O)N[C@H](C(=O)NCc1ccccc1)C(C)C | 3 | 10 | 43* | . | -2 | 1
Cc1csc(NC(=O)CSc2ccc([N+](=O)[O-])cn2)n1 | -3 | -8 | 0 | -1 | -13 | -166
CC1CN(S(=O)(=O)c2cc(C(=O)NCc3ccncc3)ccc2Cl)CC(C)O1 (stereo unspecified) | -4 | 2 | 0 | -1 | 2 | .
C[C@H]1CN([C@@H](C)CO)C(=O)c2cccc(NC(=O)c3ccc(-c4nccs4)cc3)c2O[C@@H]1CN(C)C(=O)Nc1ccccc1 | 1 | -3 | 0 | -4 | -4 | 1[16.7 µM]
CCOc1ccccc1N1CCN(C(=O)c2ccc3[nH]c4c(c3c2)CCCC4)CC1 | 0 | -27* | 0 | 3 | . | -12
C=CCn1nc(C(=O)Nc2ccc(OC)cc2)cc1-c1sc(NC(=O)c2ccccc2)nc1C | -2 | . | 0 | . | . | 20
COc1ccc(CN2C(=O)c3ccccc3C2c2nnnn2Cc2ccccc2)cc1OC (stereo unspecified) | . | -6 | 0 | . | . | -18
O=C1NC(=O)/C(=C\c2ccc(Cl)cc2Cl)N1 | 2 | -19* | 0 | 2 | 4 | -60
C=CCn1cccc(C(=O)Nc2ccc(OC)cc2)c1=O | -3 | -12 | . | . | 2 | -7
Cc1noc(C)c1NC(=O)Nc1ccc2c(c1)C(=O)N(C)[C@H]1CC[C@H](CC(=O)N[C@H]3CCN(Cc4ccccc4)C3)O[C@H]1CO2 | -3 | 1 | 0 | 86* | 9 | -6[16.7 µM]
C[C@@H]1CN([C@@H](C)CO)C(=O)c2cc(NC(=O)C3CCCCC3)ccc2O[C@@H](C)CCCCO[C@@H]1CN(C)C(=O)NC1CCCCC1 | -1 | -4 | 0 | 97* | 10 | -14[16.7 µM]
Cc1ccc(S(=O)(=O)N2CCN=C2SCc2ccc(Cl)c(Cl)c2)cc1 | . | . | . | . | . | 4
SMILES | ERAP1 inh | Ecoli rRNA inh | FGF22 binding | Cneo AK release | PGC1a acetyl inh | HIV Env fusion
NC(=O)NOCc1ccccc1F | -7 | 9 | 0 | -1 | 2 | 10
CC1N=C(SCC(=O)c2ccc(F)cc2)N2C(C)N=C(SCC(=O)c3ccc(F)cc3)N12 (stereo unspecified) | 0 | . | 43* | 3 | 3 | 0
CCC(C)(C)c1ccc(Oc2ccc(N)cc2)cc1 | 0 | -47 | 0 | 1 | -11 | 60*
O=C(N/C=C/c1ccco1)Nc1cccc(Cl)c1 | 8 | 16 | 0 | -2 | -7 | -16
Clc1ccc(-n2cc(-c3ccc(Br)cc3)[n+]3c2CCCCC3)cc1 | 0 | -46* | 0 | . | . | 13
CC1CN(C(=S)NC(=O)C2CCCCC2)CC(C)O1 (stereo unspecified) | 11 | . | 0 | -1 | 7 | -4
COc1ccc2ncn(-c3ccccc3)c2c1 | . | . | . | 2 | 38 | 68*
COCC(=O)N1CC(=O)N2[C@@H](CO)[C@H](c3ccc(-c4ccncc4)cc3)[C@@H]2C1 | 1 | 2 | 0 | . | 102* | .
CCSc1nnc(-c2cc(Br)ccc2N=Cc2c(C)[nH]n(-c3ccccc3)c2=O)c(=O)[nH]1 | 2 | -1 | 0 | . | 2 | 9
CCOC(=O)/C(N=Nc1c(C)n(C)n(-c2ccccc2)c1=O)=C(/O)c1ccccc1 | -9 | 14 | 43* | . | 2 | -28
COc1ccc(-c2nc3ccccc3[nH]2)cc1 | 3 | -16 | 0 | . | 0 | .
O=C(CN1CCN(Cc2ccc(Cl)cc2)C1=O)NCc1cccs1 | 4 | -3 | 44* | 0 | 2 | -2
CCN(CC)c1ccc(N=Nc2ncn[nH]2)cc1 | 8 | 6 | 0 | . | -14 | -20
CC(C)c1c(O)ccc2c1CC[C@H]1C(C)(C)CCC[C@]21C | 0 | -14* | 0 | 0 | -15 | 12

Assay outcomes (PubChem BioAssay)
